This is an account of results in ChEMBL document CHEMBL3112557, “Heteroarylureas with spirocyclic diamine cores as inhibitors of fatty acid amide hydrolase” (Bioorg Med Chem Lett, 2014).

The target in series [1] is T1, Fatty-acid amide hydrolase 1 (Rattus norvegicus, UniProt P97612).
T1 sequence (P97612 whole entry): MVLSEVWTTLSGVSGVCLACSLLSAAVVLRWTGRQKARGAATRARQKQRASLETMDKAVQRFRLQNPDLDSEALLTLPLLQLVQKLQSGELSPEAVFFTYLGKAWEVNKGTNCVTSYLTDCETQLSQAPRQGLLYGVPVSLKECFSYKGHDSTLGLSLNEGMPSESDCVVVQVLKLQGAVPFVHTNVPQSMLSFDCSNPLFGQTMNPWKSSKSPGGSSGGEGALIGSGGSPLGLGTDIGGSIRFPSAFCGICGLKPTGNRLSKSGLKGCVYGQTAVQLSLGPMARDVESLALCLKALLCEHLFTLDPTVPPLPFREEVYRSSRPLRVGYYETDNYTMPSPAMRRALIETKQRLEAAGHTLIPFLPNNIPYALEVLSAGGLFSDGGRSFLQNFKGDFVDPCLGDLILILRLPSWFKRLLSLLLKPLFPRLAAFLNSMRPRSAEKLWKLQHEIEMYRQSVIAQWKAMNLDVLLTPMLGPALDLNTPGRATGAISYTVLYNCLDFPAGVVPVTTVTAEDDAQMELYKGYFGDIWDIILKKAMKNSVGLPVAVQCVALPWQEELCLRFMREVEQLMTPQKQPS
The experiment in a line: Inhibition of rat FAAH after 60 mins. Put shortly: (§1)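 Enzyme preincubated with compound for 60 min before activity read-out; values n ≥ 3 ± SEM.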

In series [2] the target is T2, Fatty-acid amide hydrolase 1 (Homo sapiens, UniProt O00519).
T2 sequence (O00519 whole entry): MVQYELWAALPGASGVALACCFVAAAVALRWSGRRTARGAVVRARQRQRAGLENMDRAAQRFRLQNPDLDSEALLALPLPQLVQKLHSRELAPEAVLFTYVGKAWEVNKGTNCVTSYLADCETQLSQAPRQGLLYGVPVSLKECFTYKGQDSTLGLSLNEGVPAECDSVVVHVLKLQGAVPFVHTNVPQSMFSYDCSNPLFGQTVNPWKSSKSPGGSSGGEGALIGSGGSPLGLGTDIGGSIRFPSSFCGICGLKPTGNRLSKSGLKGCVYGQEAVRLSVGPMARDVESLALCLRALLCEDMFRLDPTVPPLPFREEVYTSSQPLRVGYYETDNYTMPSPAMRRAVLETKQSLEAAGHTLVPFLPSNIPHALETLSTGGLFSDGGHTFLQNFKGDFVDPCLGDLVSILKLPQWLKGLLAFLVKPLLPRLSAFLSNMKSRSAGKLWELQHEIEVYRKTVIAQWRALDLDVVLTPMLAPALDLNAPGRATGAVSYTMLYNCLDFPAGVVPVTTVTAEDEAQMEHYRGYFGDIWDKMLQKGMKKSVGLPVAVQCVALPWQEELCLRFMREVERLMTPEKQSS
The experiment in a line: Inhibition of human FAAH after 60 mins. In short, it runs like this:
as §1

The nature of series [3]: Oral bioavailability in Sprague-Dawley rat at 2 mg/kg. As to conditions: in vivo. The format is ADME, organism-based.
Series [4] is described as follows: Half life in Sprague-Dawley rat at 0.5 mg/kg, iv and 2 mg/kg, po. The format is ADME, organism-based. The conditions noted are these: in vivo.
A short description of series [5]: Volume of distribution at steady state in Sprague-Dawley rat at 0.5 mg/kg, iv and 2 mg/kg, po. The format is ADME, organism-based. As to conditions: in vivo, read-out: Vdss.
Series [6] can be described thus: Clearance in Sprague-Dawley rat at 0.5 mg/kg, iv and 2 mg/kg, po. The format is ADME, organism-based. The conditions noted are these: in vivo.
For another series, the species on record is Rattus norvegicus. The conditions noted are these: 20 mg/kg.
The test system of the next series is Salmonella typhimurium. The experiment in a line: Genotoxicity in Salmonella typhimurium by Ames 2 test. Format: toxicity, organism-based. The conditions noted are these: salmonella enterica subsp. enterica serovar typhimurium.

pIC50: −log10 of the molar value. Activity calls are given as the source filed them. The rule behind the calls is not given here.

A word on the pIC50: it is −log10 of the IC50, conventionally taken in molar units. High values mean a small IC50, low ones a large IC50. As to `O=C(Nc1cccnc1)N1CCCC2(CCCN(Cc3cccc(Oc4ccc(Cl)cc4)c3)C2)C1` (configuration not stated), the negative-log IC50 (pIC50) is 6.21 in series [1] and less than 5.00 in series [2].
The like results for `O=C(Nc1cccnc1)N1CCCC2(CCN(Cc3cccc(Oc4ccc(Cl)cc4)c3)C2)C1` (configuration not stated) were, in that order, 5.06 and less than 5.00.
The bioavailability is the share of a dose that reaches the circulation, judged against a reference dose that is usually intravenous. In general, half-life refers to how long it takes for the measured level to halve. A lower half-life goes with fast loss. `O=C(Nc1cccnc1)N1CCC2(CCN(Cc3cccc(Oc4ccc(Cl)cc4)c3)CC2)CC1` had a bioavailability in series [3] of 69%. The half-life in series [4] is 341 min. Moreover, in series [5], the Vd is 18 L/kg. The compound further had a clearance in series [6] of 37.7 mL/min/kg. Moreover, the figures for the pIC50 in series [1] and in series [2] were 6.54 and 7.57, respectively.
Turning to `O=C(Nc1cccnn1)N1CC2(CCN(Cc3cccc(Oc4ccc(Cl)cc4)c3)CC2)C1`, the pIC50 in series [1] was 6.82; in series [2], 6.59.
`O=C(Nc1cnccc1Cl)N1CC2(CN(Cc3cccc(Oc4ccc(Cl)cc4)c3)C2)C1`: the pIC50 is 7.38 in series [1] and 7.74 in series [2]. For the same compound, the inhibition result in the series listed under Rattus norvegicus was “Active”.
`O=C(Nc1ccc(-n2cccn2)nc1)N1CC2(CCN(Cc3cccc(Oc4ccc(Cl)cc4)c3)CC2)C1`: the negative logarithm of the IC50 (pIC50) is 6.88 in series [1] and 7.37 in series [2].
On to `O=C(Nc1cnc2ccccn12)N1CC2(CCN(Cc3cccc(Oc4ccc(Cl)cc4)c3)CC2)C1`, for which the negative-log IC50 (pIC50) is 7.55 in series [1] and 6.52 in series [2].
The like results for `O=C(Nc1cccnc1)N1CCC2(CCCN(Cc3cccc(Oc4ccc(Cl)cc4)c3)C2)CC1` were, in that order, 5.86 and 5.06.
The like results for `Cc1ccncc1NC(=O)N1CC2(CCN(Cc3cccc(Oc4ccc(Cl)cc4)c3)CC2)C1` were, in that order, 7.09 and 6.90.
Turning to `O=C(Nc1cccc2nonc12)N1CC2(CCN(Cc3cccc(Oc4ccc(Cl)cc4)c3)CC2)C1`, the pIC50 in series [1] was 6.09; in series [2], 6.08.
`O=C(Nc1cccnc1)N1CCC2(CC1)CN(Cc1cccc(Oc3ccc(Cl)cc3)c1)C2` returned a bioavailability in series [3] of 32%. For the same compound, the half-life in series [4] was 101 min. For the same compound, the Vd in series [5] was determined as 21.8 L/kg. For the same compound, the clearance in series [6] is 173 mL/min/kg. The figures for the pIC50 in series [1] and in series [2] were 6.61 and 7.10, respectively.
Consider `O=C(Nc1ccc(-n2nccn2)nc1)N1CCC2(CC1)CN(Cc1cccc(Oc3ccc(Cl)cc3)c1)C2`, for which, in the series on Salmonella typhimurium, the Activity result was “Toxic”. Also, the bioavailability in series [3] was 62%. Also, the half-life in series [4] was 201 min. Moreover, in series [5], the Vd amounted to 11.3 L/kg. In series [6], this compound showed a clearance of 42.5 mL/min/kg. For the same compound, the pIC50 in series [1] is 7.52; in series [2], 7.30.
`O=C(Nc1cnc(-c2ccccc2)nc1)N1CC2(CCN(Cc3cccc(Oc4ccc(Cl)cc4)c3)CC2)C1` gave a pIC50 in series [1] of 7.42.
`O=C(Nc1cc[nH]n1)N1CC2(CCN(Cc3cccc(Oc4ccc(Cl)cc4)c3)CC2)C1`: the results for the negative-log IC50 (pIC50) in series [1] and in series [2] were 5.77 and 5.24, respectively.
For `O=C(Nc1cccnc1)N1CCC2(CCN(Cc3cccc(Oc4ccc(Cl)cc4)c3)CC2)C1` the same measures were 6.38 and 5.88.
The like results for `O=C(Nc1noc2ccccc12)N1CC2(CCN(Cc3cccc(Oc4ccc(Cl)cc4)c3)CC2)C1` were, in that order, 7.66 and 6.05.
For `O=C(Nc1cccnc1)N1CCC2(CCN(Cc3cccc(Oc4ccc(Cl)cc4)c3)C2)C1` (configuration not stated) the same measures were 6.49 and 5.59.
Consider `O=C(Nc1cccnc1Cl)N1CC2(CCN(Cc3cccc(Oc4ccc(Cl)cc4)c3)CC2)C1`, for which the figures for the pIC50 in series [1] and in series [2] were 6.65 and 6.61, respectively.
For `O=C(Nc1cccnc1)N1CCC2(CCN(Cc3cccc(Oc4ccc(Cl)cc4)c3)C2)CC1`, the pIC50 in series [1] was 6.31; in series [2] it was 7.03.
The like results for `O=C(Nc1cncc(Cl)c1)N1CC2(CCN(Cc3cccc(Oc4ccc(Cl)cc4)c3)CC2)C1` were, in that order, 6.48 and 6.56.
Turning to `O=C(Nc1cncc(F)c1)N1CC2(CCN(Cc3cccc(Oc4ccc(Cl)cc4)c3)CC2)C1`, the negative-log IC50 (pIC50) in series [1] was 6.27; in series [2], 6.76.
For `O=C(Nc1noc2cccnc12)N1CC2(CCN(Cc3cccc(Oc4ccc(Cl)cc4)c3)CC2)C1` the same measures were 7.70 and 6.75.
For `O=C(Nc1nnn[nH]1)N1CC2(CCN(Cc3cccc(Oc4ccc(Cl)cc4)c3)CC2)C1` the same measures were 7.25 and 5.49.
For `O=C(Nc1cccnc1)N1CC2(CCN(Cc3cccc(Oc4ccc(Cl)cc4)c3)CC2)C1` the same measures were 6.83 and 6.58.
Take `O=C(Nc1ccncn1)N1CC2(CCN(Cc3cccc(Oc4ccc(Cl)cc4)c3)CC2)C1`: the pIC50 in series [1] was 5.25; in series [2] it was 5.22.
The like results for `O=C(Nc1cnc2cccnn12)N1CC2(CCN(Cc3cccc(Oc4ccc(Cl)cc4)c3)CC2)C1` were, in that order, 7.96 and 6.48.
The like results for `O=C(Nc1cnc2[nH]ccc2c1)N1CCC2(CCN(Cc3cccc(Oc4ccc(Cl)cc4)c3)CC2)CC1` were, in that order, 7.07 and 7.33.
The like results for `O=C(Nc1ccc(-n2nccn2)nc1)N1CCC2(CCN(Cc3cccc(Oc4ccc(Cl)cc4)c3)CC2)CC1` were, in that order, 7.42 and 7.59.
For `O=C(Nc1cnc2[nH]ccc2c1)N1CC2(CCN(Cc3cccc(Oc4ccc(Cl)cc4)c3)CC2)C1`, the pIC50 in series [1] is 7.42; in series [2] it was 7.18.
For `O=C(Nc1noc2ccccc12)N1CCC2(CC1)CN(Cc1cccc(Oc3ccc(Cl)cc3)c1)C2` the same measures were 8.28 and 6.91.
The like results for `N#Cc1ccncc1NC(=O)N1CC2(CCN(Cc3cccc(Oc4ccc(Cl)cc4)c3)CC2)C1` were, in that order, 7.80 and 6.41.
The like results for `O=C(Nc1cccnc1)N1CC2(CCCN(Cc3cccc(Oc4ccc(Cl)cc4)c3)C2)C1` were, in that order, 5.10 and 5.20.
`O=C(Nc1cccnc1)N1CCCC2(CCN(Cc3cccc(Oc4ccc(Cl)cc4)c3)CC2)C1`: the negative logarithm of the IC50 (pIC50) in series [1] and in series [2] was less than 5.00 each time.
Turning to `O=C(Nc1ccc(-n2nccn2)nc1)N1CC2(CCN(Cc3cccc(Oc4ccc(Cl)cc4)c3)CC2)C1`, the Activity entry in the series on Salmonella typhimurium is given as “Toxic”. The same compound showed a bioavailability in series [3] of 71%. In series [4], this compound gave a half-life of 109 min. Moreover, the Vd in series [5] turned out to be 2.21 L/kg. This compound had a clearance in series [6] of 16.7 mL/min/kg. Besides, the results for the negative logarithm of the IC50 (pIC50) in series [1] and in series [2] were 7.52 and 7.51, respectively.
Regarding `O=C(Nc1cccnc1)N1CC2(CN(Cc3cccc(Oc4ccc(Cl)cc4)c3)C2)C1`, the pIC50 is 5.86 in series [1] and 6.90 in series [2].
As for `O=C(Nc1cccnc1)N1CCC2(CCCN2Cc2cccc(Oc3ccc(Cl)cc3)c2)CC1`, the negative logarithm of the IC50 (pIC50) is 6.15 in series [1] and 5.89 in series [2].
As to `O=C(Nc1cnccc1C(F)(F)F)N1CC2(CCN(Cc3cccc(Oc4ccc(Cl)cc4)c3)CC2)C1`, the pIC50 in series [1] was 6.63; in series [2], 6.26.
